Reference: ChEMBL document CHEMBL1649406, “Synthesis and anti-mycobacterial activities of triazoloquinolones” (Eur J Med Chem, 2011)
Converted amounts (≈) assume the structure as drawn.

Experiments:
Assay type in all cases: functional
[1] = test system: Mycobacterium tuberculosis; test: Antimycobacterial activity against Mycobacterium tuberculosis H37Rv by twofold agar dilution method
Method in brief: (§1)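 Strains grown in Middlebrook 7H11 with OADC. Suspensions at McFarland 1 turbidity were diluted 1:10, 1:100 and 1:10,000 in Middlebrook 7H9. These were inoculated onto duplicate Middlebrook 7H11 plates containing serial concentrations of compound.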

[2] = test system: Mycolicibacterium smegmatis; test: Antimycobacterial activity against Mycobacterium smegmatis MC2 155 after 72 hrs by broth microdilution method; settings: str. MC2 155, 72 h
Method in brief: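 Strains were pre-grown in Middlebrook 7H11 with OADC. The microdilution assay ran in sealed 96-well plates at 37 °C and was read after 72 h for M. smegmatis mc²155 and after 7 days for M. bovis BCG.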

[3] = test system: Mycobacterium tuberculosis; test: Antimycobacterial activity against Mycobacterium tuberculosis H37Ra by twofold agar dilution method; method in brief: as §1
Escherichia coli = test: Antibacterial activity against Escherichia coli after 18 to 24 hrs by broth microdilution method
Method in brief: (§2)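 Broth microdilution per CLSI; compounds dissolved in DMSO at 10 mg/mL stock, serially diluted in Mueller Hinton Broth, mixed with equal volume of bacterial inoculum (final […]); incubated 37 °C for 18–24 h; MIC taken as lowest concentration preventing visible growth; duplicate determinations.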

[4] = test system: Stenotrophomonas maltophilia; test: Antibacterial activity against Stenotrophomonas maltophilia after 18 to 24 hrs by broth microdilution method; method in brief: as §2
Candida tropicalis = test: Antifungal activity against Candida tropicalis after 48 hrs by NCCLS method
Method in brief: (§3)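 NCCLS yeast broth dilution; inocula from 48 h, 35 °C Sabouraud agar cultures diluted to 10⁶ CFU/mL; compounds from 10 mg/mL DMSO stock serially diluted in RPMI-1640, added to equal volume of fungal suspension in round-bottom microplates; incubated 35 °C for 48–72 h; MIC in duplicate.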

Klebsiella pneumoniae = test: Antibacterial activity against Klebsiella pneumoniae after 18 to 24 hrs by broth microdilution method; method in brief: as §2
Staphylococcus aureus = test: Antibacterial activity against Staphylococcus aureus after 18 to 24 hrs by broth microdilution method; method in brief: as §2
Acinetobacter baumannii = test: Antibacterial activity against Acinetobacter baumannii after 18 to 24 hrs by broth microdilution method; method in brief: as §2
[5] = test system: Staphylococcus epidermidis; test: Antibacterial activity against Staphylococcus epidermidis after 18 to 24 hrs by broth microdilution method; method in brief: as §2
Candida albicans = test: Antifungal activity against Candida albicans after 48 hrs by NCCLS method; method in brief: as §3
Enterococcus faecalis = test: Antibacterial activity against Enterococcus faecalis after 18 to 24 hrs by broth microdilution method; method in brief: as §2
Enterobacter cloacae = test: Antibacterial activity against Enterobacter cloacae after 18 to 24 hrs by broth microdilution method; method in brief: as §2
Pseudomonas aeruginosa = test: Antibacterial activity against Pseudomonas aeruginosa after 18 to 24 hrs by broth microdilution method; method in brief: as §2

SMILES	MIC [1] [µg/mL]	MIC [2] [µg/mL]	MIC [3] [µg/mL]	MIC (Escherichia coli) [µg/mL]	MIC [4] [µg/mL]	MIC (Candida tropicalis) [µg/mL]	MIC (Klebsiella pneumoniae) [µg/mL]	MIC (Staphylococcus aureus) [µg/mL]	MIC (Acinetobacter baumannii) [µg/mL]	MIC [5] [µg/mL]	MIC (Candida albicans) [µg/mL]	MIC (Enterococcus faecalis) [µg/mL]	MIC (Enterobacter cloacae) [µg/mL]	MIC (Pseudomonas aeruginosa) [µg/mL]
CC[C@@H](CO)NCCN[C@@H](CC)CO [ETHAMBUTOL]	5 (≈ 24.5 µM)	0.5 (≈ 2.45 µM)	4 (≈ 19.6 µM)	–	–	–	–	–	–	–	–	–	–	–
CCCCn1cc(C(=O)O)c(=O)c2ccc3c(nnn3Cc3ccccc3)c21	64 (≈ 170 µM)	> 128	64 (≈ 170 µM)	> 64	> 64	> 64	> 64	> 64	> 64	> 64	> 64	> 64	> 64	> 64
C=C(C)Cn1cc(C(=O)O)c(=O)c2ccc3c(nnn3C)c21	64 (≈ 215 µM)	64 (≈ 215 µM)	32 (≈ 107 µM)	> 64	> 64	> 64	> 64	> 64	> 64	> 64	> 64	> 64	> 64	> 64
CO[C@H]1/C=C/O[C@@]2(C)Oc3c(C)c(O)c4c(O)c(c(/C=N/N5CCN(C)CC5)c(O)c4c3C2=O)NC(=O)/C(C)=C\C=C\[C@H](C)[C@H](O)[C@@H](C)[C@@H](O)[C@@H](C)[C@H](OC(C)=O)[C@@H]1C [RIFAMPIN]	< 0.5	8 (≈ 9.72 µM)	≤ 0.06	–	–	–	–	–	–	–	–	–	–	–
C=C(C)Cn1cc(C(=O)OCC)c(=O)c2ccc3c(nnn3C)c21	64 (≈ 196 µM)	> 128	> 128	> 64	> 64	> 64	> 64	> 64	> 64	> 64	> 64	> 64	> 64	> 64
CCn1cc(C(=O)O)c(=O)c2ccc3c(nnn3Cc3ccccc3)c21	64 (≈ 184 µM)	64 (≈ 184 µM)	8 (≈ 23 µM)	> 64	> 64	> 64	> 64	> 64	> 64	> 64	> 64	> 64	> 64	> 64
Cn1nnc2c3c(ccc21)c(=O)c(C(=O)O)cn3CC1CCC1	32 (≈ 102 µM)	64 (≈ 205 µM)	16 (≈ 51.2 µM)	> 64	> 64	> 64	> 64	> 64	> 64	> 64	> 64	> 64	> 64	> 64
Cn1nnc2c3c(ccc21)c(=O)c(C(=O)O)cn3CC1CC1	32 (≈ 107 µM)	64 (≈ 215 µM)	16 (≈ 53.6 µM)	> 64	> 64	> 64	> 64	> 64	> 64	> 64	> 64	> 64	> 64	> 64
CCOC(=O)c1cn(C(C)(C)C)c2c(ccc3c2nnn3C)c1=O	32 (≈ 97.5 µM)	16 (≈ 48.7 µM)	4 (≈ 12.2 µM)	> 64	> 64	> 64	> 64	> 64	> 64	> 64	> 64	> 64	> 64	> 64
CN[C@@H]1[C@H](O[C@H]2[C@H](O[C@H]3[C@H](O)[C@@H](O)[C@H](N=C(N)N)[C@@H](O)[C@@H]3N=C(N)N)O[C@@H](C)[C@]2(O)C=O)O[C@@H](CO)[C@H](O)[C@H]1O [STREPTOMYCIN]	1 (≈ 1.72 µM)	–	1 (≈ 1.72 µM)	–	–	–	–	–	–	–	–	–	–	–
C=CCn1cc(C(=O)OCC)c(=O)c2ccc3c(nnn3Cc3ccccc3)c21	64 (≈ 165 µM)	> 128	> 128	> 64	> 64	> 64	> 64	> 64	> 64	> 64	> 64	> 64	> 64	> 64
O=C(O)c1cn(C2CC2)c2cc(N3CCNCC3)c(F)cc2c1=O [CIPROFLOXACIN]	0.5 (≈ 1.51 µM)	0.125 (≈ 0.377 µM)	0.5 (≈ 1.51 µM)	–	–	–	–	–	–	–	–	–	–	–
CCOC(=O)c1cn(CC2CC2)c2c(ccc3c2nnn3C)c1=O	64 (≈ 196 µM)	> 128	> 128	> 64	> 64	> 64	> 64	> 64	> 64	> 64	> 64	> 64	> 64	> 64
C=CCn1cc(C(=O)O)c(=O)c2ccc3c(nnn3Cc3ccccc3)c21	64 (≈ 178 µM)	> 128	4 (≈ 11.1 µM)	> 64	> 64	> 64	> 64	> 64	> 64	> 64	> 64	> 64	> 64	> 64
CCOC(=O)c1cn(C)c2c(ccc3c2nnn3Cc2ccccc2)c1=O	64 (≈ 177 µM)	> 128	> 128	> 64	> 64	> 64	> 64	> 64	> 64	> 64	> 64	> 64	> 64	> 64
CCCCn1cc(C(=O)OCC)c(=O)c2ccc3c(nnn3Cc3ccccc3)c21	64 (≈ 158 µM)	> 128	32 (≈ 79.1 µM)	> 64	> 64	> 64	> 64	> 64	> 64	> 64	> 64	> 64	> 64	> 64
CCOC(=O)c1cn(CC)c2c(ccc3c2nnn3Cc2ccccc2)c1=O	64 (≈ 170 µM)	> 128	> 128	> 64	> 64	> 64	> 64	> 64	> 64	> 64	> 64	> 64	> 64	> 64
